Drawing on PubChem BioAssay, this text covers GFP response vs DMSO, GFP response relative to DMSO and GFP response, % of DMSO for 14 compounds.

Structures are written as SMILES. The source made the active and inactive calls.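 Rule for the calls, unless noted: active = GFP response above 150% of the DMSO level; inconclusive = fewer than 70 events counted for a yeast strain; inactive = the rest.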

A short description of test [1]: hit retest on RPL19A-GFP reporter strain – cell-based, S. cerevisiae, flow cytometry, cherry picks, mother/daughter gates, confirmation (AID 2270;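 active = GFP response below 50% of the DMSO control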). The following applies: 3 h, at 10 µM, stronger effect = lower value, 100 = same GFP as DMSO wells.
Test [2] in a line: yeast TOR pathway reporter LAP4-GFP change – cell-based, cherry picks, flow cytometry, mother/daughter gates, confirmation (AID 2271;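 active = GFP response above 150% of the DMSO control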;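 note: ratio of sample to DMSO plate mean so 100% equals DMSO level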). The following applies: S. cerevisiae LAP4-GFP strain, 3 h, at 10 µM, stronger effect = higher value, 100 means same as DMSO control. An outline of the steps: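 System: Alexa 633-stained baker's yeast GFP-fusion strain; quantity: 0.2 OD600 cells; timing: compound exposure 3 h at 30 °C, end-over-end rotation; detection: HT flow cytometry, GFP fluorescence channel; measure: per-gate (all, mother, daughter) GFP response vs DMSO; control set: DMSO-only negative wells, rapamycin 400 ng/mL positive wells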
Background: In flow cytometry, cells or beads pass a laser one at a time.

A short description of test [3]: TOR pathway reporter MEP2-GFP, retest of hits – S. cerevisiae, flow cytometry GFP, cherry picks, confirmation (AID 2272;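 active = GFP response above 150% of the DMSO control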;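 note: ratio of well signal to plate DMSO mean so 100% equals DMSO level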). Conditions: S. cerevisiae MEP2-GFP strain, 3 h, at 10 µM, stronger effect = higher value.
Test [4] in a line: yeast AGP1-GFP fluorescence change, single-dose – cell-based, flow cytometry, S. cerevisiae, cherry picks, confirmation (AID 2273).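 Note: median GFP channel fluorescence over the whole cell population gate.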 The following applies: S. cerevisiae AGP1-GFP strain, 3 h, at 10 µM.
The nature of test [5]: TOR pathway CIT2 reporter hit retest – S. cerevisiae, GFP fusion, cherry picks, mother/daughter gates, confirmation (AID 2274). Conditions: S. cerevisiae CIT2-GFP strain, flow cytometry, 3 h, at 10 µM, stronger effect = higher value.
Where [6] appears, read: measured here: daughter cell gate.
Setting [7] is: measured here: mother cell gate.
The mark [8] stands for this setting: measured here: daughter cell gate response.
Setting [9] is: measured here: mother cell gate response.

Turning to `Cc1cc(=O)oc2c(C(=O)/C=C\c3cccs3)c(O)ccc12`, the GFP response vs DMSO in test [1] is 98% (inactive); in test [1] (setting [6]) it was 100%; in test [1] (setting [7]) it was 95.3%; in test [3], 107% (inactive). Besides, the GFP response relative to DMSO in test [2] was 145% (inactive); in test [2] (setting [8]), 136%; in test [2] (setting [9]) it was 154%. Also, the GFP response, % of DMSO was 101% (inactive) in test [4], 95.9% (inactive) in test [5], 99.2% in test [5] (setting [6]) and 91.9% in test [5] (setting [7]).
As to `CCCCNC(=O)c1c(O)c2cccc3c2n(c1=O)CCC3`, the GFP response vs DMSO was 98.8% (inactive) in test [1], 98.4% in test [1] (setting [6]), 99.8% in test [1] (setting [7]) and 100% (inactive) in test [3]. Further, the GFP response relative to DMSO in test [2] was 97.4% (inactive); in test [2] (setting [8]), 95.6%; in test [2] (setting [9]), 100%. Moreover, the GFP response, % of DMSO was 100% (inactive) in test [4], 97.8% (inactive) in test [5], 96.5% in test [5] (setting [6]) and 97.7% in test [5] (setting [7]).
Consider `Cc1cccc(N2C(=O)CC(Sc3nc(C)c4c(n3)CCCC4)C2=O)c1` (centres undefined), for which the GFP response vs DMSO in test [1] was 96.8% (inactive); in test [1] (setting [6]), 95.4%; in test [1] (setting [7]) it was 97.2%; in test [3], 102% (inactive). The GFP response relative to DMSO in test [2] was 94.1% (inactive); in test [2] (setting [8]), 94.4%; in test [2] (setting [9]), 95.1%. For the same compound, the GFP response, % of DMSO in test [4] is 95% (inactive); in test [5] it was 99.7% (inactive); in test [5] (setting [6]) it was 99.1%; in test [5] (setting [7]) it was 99.7%.
Consider `O=C(NC(=S)NNC(=O)c1cnccn1)c1ccc(F)cc1`, for which the GFP response vs DMSO in test [1] was 110% (inactive); in test [1] (setting [6]), 91.7%; in test [1] (setting [7]), 105%; in test [3] it was 104% (inactive). Also, the GFP response relative to DMSO is 259% (active) in test [2], 234% in test [2] (setting [8]) and 254% in test [2] (setting [9]). The GFP response, % of DMSO in test [4] was 92.4% (inactive); in test [5], 99.1% (inactive); in test [5] (setting [6]), 96.5%; in test [5] (setting [7]) it was 92.3%.
Turning to `Cc1ccc(-c2csc(NC(=O)c3cccs3)n2)cc1`, the GFP response vs DMSO is 98.8% (inactive) in test [1], 93.9% in test [1] (setting [6]), 99.6% in test [1] (setting [7]) and 112% (inactive) in test [3]. The figures for the GFP response relative to DMSO in test [2], in test [2] (setting [8]) and in test [2] (setting [9]) were 105% (inactive), 99.1% and 107%, respectively. Further, the GFP response, % of DMSO in test [4] was 98% (inactive); in test [5], 94.4% (inactive); in test [5] (setting [6]) it was 90.2%; in test [5] (setting [7]), 94.4%.
Consider `COc1ccc(-c2[nH]ncc2N=Nc2ccccc2)cc1`, for which the GFP response vs DMSO in test [1] was 96.2% (inactive); in test [1] (setting [6]) it was 94.3%; in test [1] (setting [7]) it was 96.6%; in test [3] it was 94.4% (inactive). Also, the GFP response relative to DMSO in test [2] is 107% (inactive); in test [2] (setting [8]), 104%; in test [2] (setting [9]), 108%. For the same compound, the GFP response, % of DMSO in test [4] is 92.2% (inactive); in test [5] it was 97.2% (inactive); in test [5] (setting [6]), 98.4%; in test [5] (setting [7]), 93.7%.
`Cc1cc(N2CCCCC2)n2ncc(-c3ccccc3)c2n1`: the GFP response vs DMSO in test [1] was 97.6% (inactive); in test [1] (setting [6]) it was 97.3%; in test [1] (setting [7]), 98.4%; in test [3] it was 95.7% (inactive). In addition, the values for the GFP response relative to DMSO in test [2], in test [2] (setting [8]) and in test [2] (setting [9]) were 102% (inactive), 106% and 102%, respectively. Besides, the GFP response, % of DMSO was 95.2% (inactive) in test [4], 104% (inactive) in test [5], 103% in test [5] (setting [6]) and 103% in test [5] (setting [7]).
As to `O=C(Oc1oc(-c2ccco2)nc1C=Nc1ccc(Cl)cc1)c1ccco1`, the GFP response vs DMSO is 104% (inactive) in test [1], 104% in test [1] (setting [6]), 103% in test [1] (setting [7]) and 112% (inactive) in test [3]. The GFP response relative to DMSO in test [2] was 176% (active); in test [2] (setting [8]), 154%; in test [2] (setting [9]), 188%. For the same compound, the GFP response, % of DMSO is 99.8% (inactive) in test [4], 89.7% (inactive) in test [5], 95.2% in test [5] (setting [6]) and 83.8% in test [5] (setting [7]).
`CCOc1ccc(NC2=C(Cl)C(=O)N(Cc3ccccc3)C2=O)cc1`: the GFP response vs DMSO is 98.2% (inactive) in test [1], 98.3% in test [1] (setting [6]), 100% in test [1] (setting [7]) and 99.5% (inactive) in test [3]. Moreover, the GFP response relative to DMSO is 102% (inactive) in test [2], 96.5% in test [2] (setting [8]) and 102% in test [2] (setting [9]). The GFP response, % of DMSO is 95.8% (inactive) in test [4], 96.4% (inactive) in test [5], 98.3% in test [5] (setting [6]) and 94.5% in test [5] (setting [7]).
With `CCc1nnc(NC(=O)c2ccc(S(=O)(=O)N(CCOC)CCOC)cc2)o1`, the GFP response vs DMSO in test [1] is 95% (inactive); in test [1] (setting [6]), 94.4%; in test [1] (setting [7]), 96.2%; in test [3], 96.2% (inactive). Further, the GFP response relative to DMSO in test [2] is 91.5% (inactive); in test [2] (setting [8]), 96%; in test [2] (setting [9]), 90.8%. Moreover, the GFP response, % of DMSO was 97.8% (inactive) in test [4], 99.7% (inactive) in test [5], 101% in test [5] (setting [6]) and 101% in test [5] (setting [7]).
`Fc1ccc(/C=N/Nc2nc(-c3cccnc3)nc3ccccc23)cc1`: the GFP response vs DMSO in test [1] was 94.5% (inactive); in test [1] (setting [6]), 92.5%; in test [1] (setting [7]), 95%; in test [3] it was 102% (inactive). For the same compound, the GFP response relative to DMSO in test [2] was 107% (inactive); in test [2] (setting [8]) it was 105%; in test [2] (setting [9]) it was 111%. Besides, the GFP response, % of DMSO in test [4] is 94.6% (inactive); in test [5], 93.9% (inactive); in test [5] (setting [6]), 96.5%; in test [5] (setting [7]), 91.2%.
Turning to `COCCN(CCOC)S(=O)(=O)c1ccc(C(=O)Nc2nnc(C)o2)cc1`, the GFP response vs DMSO in test [1] is 100% (inactive); in test [1] (setting [6]), 100%; in test [1] (setting [7]), 101%; in test [3], 99% (inactive). Moreover, the GFP response relative to DMSO in test [2] was 99.5% (inactive); in test [2] (setting [8]), 97.5%; in test [2] (setting [9]), 98.4%. In addition, the GFP response, % of DMSO was 100% (inactive) in test [4], 102% (inactive) in test [5], 103% in test [5] (setting [6]) and 101% in test [5] (setting [7]).
On to `N=C1/C(=C\c2ccc(Br)o2)C(=O)N=C2SC(CC(=O)N3CCCCC3)=NN12`, for which the GFP response vs DMSO is 97.4% (inactive) in test [1], 96.8% in test [1] (setting [6]), 95.5% in test [1] (setting [7]) and 103% (inactive) in test [3]. Besides, the results for the GFP response relative to DMSO in test [2], in test [2] (setting [8]) and in test [2] (setting [9]) were 104% (inactive), 103% and 102%, respectively. Also, the GFP response, % of DMSO was 104% (inactive) in test [4], 107% (inactive) in test [5], 108% in test [5] (setting [6]) and 108% in test [5] (setting [7]).
In the case of `COc1cccc(N=Cc2nc(-c3ccccc3)oc2OC(C)=O)c1`, the GFP response vs DMSO is 97.4% (inactive) in test [1], 96.1% in test [1] (setting [6]), 98.7% in test [1] (setting [7]) and 87.8% (inactive) in test [3]. Moreover, the results for the GFP response relative to DMSO in test [2], in test [2] (setting [8]) and in test [2] (setting [9]) were 108% (inactive), 101% and 113%, respectively. Further, the GFP response, % of DMSO is 87.5% (inactive) in test [4], 95.5% (inactive) in test [5], 95.4% in test [5] (setting [6]) and 95% in test [5] (setting [7]).
